The values below come from PubChem BioAssay.

A short description of assay [1]: RPL19A-GFP modulators, yeast TOR pathway, confirmation, cell-based, S. cerevisiae, flow cytometry, cherry picks, mother/daughter gates (AID 2270;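 active = GFP response below 50% of the DMSO control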). The following applies: S. cerevisiae RPL19A-GFP strain, 3 h, at 10 µM, stronger effect = lower value, 100 = same GFP as DMSO wells. On the technique in general: In flow cytometry, cells or beads pass a laser one at a time.
Assay [2] in a line: LAP4-GFP expression modulators in yeast, confirmation, cell-based, cherry picks, flow cytometry, mother/daughter gates (AID 2271;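 active = GFP response above 150% of the DMSO control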;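 note: ratio of sample to DMSO plate mean so 100% equals DMSO level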). The following applies: S. cerevisiae LAP4-GFP strain, 3 h, at 10 µM, stronger effect = higher value, 100 means same as DMSO control. An outline of the steps:
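material = Alexa 633-stained baker's yeast GFP-fusion strain | amount = 0.2 OD600 cells | schedule = 30 °C, 3 h compound incubation, rotating | signal = GFP by flow cytometry | measure = per-gate (all, mother, daughter) GFP response vs DMSO | controls = positive rapamycin (400 ng/mL), negative DMSO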

The nature of assay [3]: modulators of MEP2-GFP levels in yeast, confirmation, S. cerevisiae, flow cytometry GFP, cherry picks (AID 2272;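 active = GFP response above 150% of the DMSO control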;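 note: ratio of well signal to plate DMSO mean so 100% equals DMSO level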). The note with it: S. cerevisiae MEP2-GFP strain, 3 h, at 10 µM, stronger effect = higher value.
The nature of assay [4]: AGP1-GFP expression modulators, hit retest, confirmation, cell-based, flow cytometry, S. cerevisiae, cherry picks (AID 2273).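 Note: median GFP channel fluorescence over the whole cell population gate.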 The following applies: S. cerevisiae AGP1-GFP strain, 3 h, at 10 µM.
The nature of assay [5]: modulators of CIT2-GFP expression in yeast, confirmation, S. cerevisiae, GFP fusion, cherry picks, mother/daughter gates (AID 2274). The note with it: S. cerevisiae CIT2-GFP strain, flow cytometry, 3 h, at 10 µM, stronger effect = higher value.
Setting [6] is: measured here: daughter cell gate.
Where [7] appears, read: measured here: mother cell gate.
Where [8] appears, read: measured here: daughter cell gate response.
Setting [9] is: measured here: mother cell gate response.

Each structure is given as a SMILES string. Active and inactive are the calls of the source.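 Rule for the calls, unless noted: active = GFP response above 150% of the DMSO level; inconclusive = fewer than 70 events counted for a yeast strain; inactive = the rest.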

As to `Cc1ccsc1/C=N/Nc1ncc(Cl)cc1Cl`, the GFP response vs DMSO in assay [1] is 97% (inactive); in assay [1] (setting [6]), 94.2%; in assay [1] (setting [7]), 85.8%; in assay [3] it was 109% (inactive). In addition, the GFP response relative to DMSO in assay [2] is 177% (active); in assay [2] (setting [8]), 107%; in assay [2] (setting [9]) it was 189%. Further, the GFP response, % of DMSO in assay [4] is 83.7% (inactive); in assay [5] it was 100% (inactive); in assay [5] (setting [6]), 101%; in assay [5] (setting [7]) it was 84.6%.

As for `O=C(NNC(=S)NC(=O)C12CC3CC(CC(C3)C1)C2)c1ccncc1`, the GFP response vs DMSO is 109% (inactive) in assay [1], 115% in assay [1] (setting [6]), 106% in assay [1] (setting [7]) and 112% (inactive) in assay [3]. The values for the GFP response relative to DMSO in assay [2], in assay [2] (setting [8]) and in assay [2] (setting [9]) were 137% (inactive), 125% and 136%, respectively. Further, the GFP response, % of DMSO in assay [4] was 97.3% (inactive); in assay [5], 115% (inactive); in assay [5] (setting [6]) it was 124%; in assay [5] (setting [7]), 106%.

`O=S(=O)(c1ccccc1)N1N=C(c2cccs2)CC1c1ccc(F)cc1` (configuration not stated): the GFP response vs DMSO in assay [1] was 99.7% (inactive); in assay [1] (setting [6]), 97.8%; in assay [1] (setting [7]), 100%; in assay [3] it was 100% (inactive). The GFP response relative to DMSO was 97.4% (inactive) in assay [2], 94.1% in assay [2] (setting [8]) and 101% in assay [2] (setting [9]). Also, the GFP response, % of DMSO is 104% (inactive) in assay [4], 97.8% (inactive) in assay [5], 96.5% in assay [5] (setting [6]) and 98.7% in assay [5] (setting [7]).

For the compound `Cc1nc2c(-c3ccc(F)cc3)cnn2c(N)c1-c1ccccc1`, the GFP response vs DMSO was 99.6% (inactive) in assay [1], 97.9% in assay [1] (setting [6]), 98.8% in assay [1] (setting [7]) and 103% (inactive) in assay [3]. The GFP response relative to DMSO in assay [2] is 101% (inactive); in assay [2] (setting [8]), 97.5%; in assay [2] (setting [9]), 100%. Besides, the GFP response, % of DMSO is 96.7% (inactive) in assay [4], 103% (inactive) in assay [5], 101% in assay [5] (setting [6]) and 104% in assay [5] (setting [7]).

`C/C(=N\NC(=O)Cc1ccc([N+](=O)[O-])cc1)c1cccnc1`: the GFP response vs DMSO in assay [1] was 97.8% (inactive); in assay [1] (setting [6]), 99.3%; in assay [1] (setting [7]) it was 97.7%; in assay [3] it was 96.8% (inactive). For the same compound, the GFP response relative to DMSO was 98.2% (inactive) in assay [2], 97.5% in assay [2] (setting [8]) and 97.3% in assay [2] (setting [9]). The GFP response, % of DMSO in assay [4] is 98.4% (inactive); in assay [5], 102% (inactive); in assay [5] (setting [6]) it was 103%; in assay [5] (setting [7]), 102%.

With `Oc1c(CN2CCN(c3ccccc3)CC2)cc(Br)c2cccnc12`, the GFP response vs DMSO in assay [1] was 99.6% (inactive); in assay [1] (setting [6]) it was 101%; in assay [1] (setting [7]), 95.9%; in assay [3], 153% (inactive). Moreover, the GFP response relative to DMSO is 220% (active) in assay [2], 168% in assay [2] (setting [8]) and 231% in assay [2] (setting [9]). The GFP response, % of DMSO in assay [4] is 81.5% (inactive); in assay [5] it was 103% (inactive); in assay [5] (setting [6]), 99.1%; in assay [5] (setting [7]) it was 93.8%.

In the case of `Cc1onc(-c2ccccc2)c1C(=O)N1CCC(C)CC1`, the GFP response vs DMSO was 92% (inactive) in assay [1], 93.4% in assay [1] (setting [6]), 91.6% in assay [1] (setting [7]) and 118% (inactive) in assay [3]. Moreover, the GFP response relative to DMSO in assay [2] was 103% (inactive); in assay [2] (setting [8]) it was 102%; in assay [2] (setting [9]), 103%. The GFP response, % of DMSO in assay [4] is 102% (inactive); in assay [5], 108% (inactive); in assay [5] (setting [6]), 105%; in assay [5] (setting [7]), 107%.

Turning to `Cc1ccc(S(=O)(=O)N(CC(=O)Nc2cccnc2)c2ccccc2C)cc1`, the GFP response vs DMSO in assay [1] was 104% (inactive); in assay [1] (setting [6]), 100%; in assay [1] (setting [7]) it was 105%; in assay [3], 105% (inactive). The GFP response relative to DMSO in assay [2] was 97% (inactive); in assay [2] (setting [8]) it was 95.9%; in assay [2] (setting [9]), 97.3%. Moreover, the GFP response, % of DMSO in assay [4] was 98.6% (inactive); in assay [5], 94.4% (inactive); in assay [5] (setting [6]) it was 92%; in assay [5] (setting [7]), 94.4%.

Take `COc1ccc(C(=O)ON=C2CCN(c3ccc([N+](=O)[O-])cc3)CC2)cc1`: the GFP response vs DMSO was 97.6% (inactive) in assay [1], 97.5% in assay [1] (setting [6]), 97.6% in assay [1] (setting [7]) and 97.5% (inactive) in assay [3]. For the same compound, the GFP response relative to DMSO in assay [2] was 117% (inactive); in assay [2] (setting [8]), 107%; in assay [2] (setting [9]) it was 118%. Moreover, the GFP response, % of DMSO in assay [4] is 76.1% (inactive); in assay [5] it was 108% (inactive); in assay [5] (setting [6]) it was 104%; in assay [5] (setting [7]), 108%.

With `Cc1sc(NC(=O)c2cccs2)nc1-c1ccccc1`, the GFP response vs DMSO in assay [1] is 106% (inactive); in assay [1] (setting [6]), 95.7%; in assay [1] (setting [7]) it was 105%; in assay [3], 109% (inactive). In addition, the results for the GFP response relative to DMSO in assay [2], in assay [2] (setting [8]) and in assay [2] (setting [9]) were 110% (inactive), 106% and 112%, respectively. Further, the GFP response, % of DMSO in assay [4] is 97.5% (inactive); in assay [5], 95.9% (inactive); in assay [5] (setting [6]) it was 93.8%; in assay [5] (setting [7]) it was 95.6%.

As for `CCc1ccc(NC(=O)c2nc(S(=O)(=O)Cc3ccccc3)ncc2Cl)cc1`, the GFP response vs DMSO in assay [1] was 94.8% (inactive); in assay [1] (setting [6]), 94.2%; in assay [1] (setting [7]) it was 93.8%; in assay [3], 97.5% (inactive). In addition, the GFP response relative to DMSO in assay [2] was 126% (inactive); in assay [2] (setting [8]), 118%; in assay [2] (setting [9]), 124%. Moreover, the GFP response, % of DMSO in assay [4] is 96% (inactive); in assay [5] it was 87.8% (inactive); in assay [5] (setting [6]), 90.9%; in assay [5] (setting [7]), 82.8%.

As for `Cc1ccc(C(=O)N2c3ccccc3NC(=O)C2C)cc1` (configuration not stated), the GFP response vs DMSO in assay [1] is 99.9% (inactive); in assay [1] (setting [6]) it was 98.1%; in assay [1] (setting [7]) it was 100%; in assay [3], 100% (inactive). The GFP response relative to DMSO in assay [2] is 102% (inactive); in assay [2] (setting [8]) it was 98.7%; in assay [2] (setting [9]), 105%. The GFP response, % of DMSO is 100% (inactive) in assay [4], 97.8% (inactive) in assay [5], 94.8% in assay [5] (setting [6]) and 98.7% in assay [5] (setting [7]).

For `Cc1ccc(C(=O)Oc2oc(-c3ccco3)nc2C=Nc2ccc(Cl)cc2)cc1`, the GFP response vs DMSO in assay [1] was 102% (inactive); in assay [1] (setting [6]), 98.3%; in assay [1] (setting [7]), 98.8%; in assay [3], 110% (inactive). Further, the GFP response relative to DMSO in assay [2] is 207% (active); in assay [2] (setting [8]), 168%; in assay [2] (setting [9]), 205%. Besides, the GFP response, % of DMSO in assay [4] is 93.8% (inactive); in assay [5] it was 106% (inactive); in assay [5] (setting [6]), 111%; in assay [5] (setting [7]), 98%.

As to `CC1CCCN(CCCNC(=O)C2CCN(S(=O)(=O)N3CCC4(CC3)OCCO4)CC2)C1` (configuration not stated), the GFP response vs DMSO in assay [1] was 96.4% (inactive); in assay [1] (setting [6]), 96.1%; in assay [1] (setting [7]) it was 98.5%; in assay [3], 96.2% (inactive). The GFP response relative to DMSO is 97.9% (inactive) in assay [2], 97.6% in assay [2] (setting [8]) and 96.1% in assay [2] (setting [9]). The GFP response, % of DMSO in assay [4] is 98.9% (inactive); in assay [5], 105% (inactive); in assay [5] (setting [6]), 106%; in assay [5] (setting [7]) it was 106%.

In the case of `CC1=NNC(=O)/C1=C\c1cn(-c2ccccc2)nc1-c1ccccc1`, the GFP response vs DMSO in assay [1] is 98% (inactive); in assay [1] (setting [6]), 82.8%; in assay [1] (setting [7]), 95.5%; in assay [3] it was 110% (inactive). Also, the results for the GFP response relative to DMSO in assay [2], in assay [2] (setting [8]) and in assay [2] (setting [9]) were 242% (active), 164% and 236%, respectively. For the same compound, the GFP response, % of DMSO in assay [4] is 124% (inactive); in assay [5] it was 115% (inactive); in assay [5] (setting [6]) it was 93.7%; in assay [5] (setting [7]), 104%.

In the case of `O=C(/C=C/c1ccc(O)cc1)c1ccc(O)cc1O`, the GFP response vs DMSO in assay [1] was 93.7% (inactive); in assay [1] (setting [6]), 92.9%; in assay [1] (setting [7]), 94.6%; in assay [3], 102% (inactive). The GFP response relative to DMSO in assay [2] was 96.7% (inactive); in assay [2] (setting [8]) it was 97.6%; in assay [2] (setting [9]) it was 96.1%. In addition, the GFP response, % of DMSO in assay [4] was 109% (inactive); in assay [5] it was 103% (inactive); in assay [5] (setting [6]), 103%; in assay [5] (setting [7]) it was 102%.

`O=C1C=CC(=O)N1c1ccc(O)cc1`: the GFP response vs DMSO in assay [1] was 96.6% (inactive); in assay [1] (setting [6]) it was 96.9%; in assay [1] (setting [7]), 85.9%; in assay [3], 100% (inactive). The results for the GFP response relative to DMSO in assay [2], in assay [2] (setting [8]) and in assay [2] (setting [9]) were 196% (active), 192% and 192%, respectively. The GFP response, % of DMSO in assay [4] was 90% (inactive); in assay [5], 96.9% (inactive); in assay [5] (setting [6]), 116%; in assay [5] (setting [7]), 84.3%.
